Assay results taken from ChEMBL document CHEMBL1154358, “Xanalteric acids I and II and related phenolic compounds from an endophytic Alternaria sp. isolated from the mangrove plant Sonneratia alba” (J Nat Prod, 2009).
In brackets after ≈: the same amount, converted by molar mass. Activity calls are given as the source filed them.

Columns and labels:
[1] = tested on: Enterobacter cloacae; test: Antibacterial activity against multidrug-resistant Enterobacter cloacae by broth dilution method; format: functional
Procedure, shortened: (§1)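 Dilution assay following EUCAST criteria against multidrug-resistant bacterial or fungal strains. Compounds were tested from 250 down to 0.48 μg/mL. MIC was taken as the lowest concentration at which bacterial or fungal growth was inhibited.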

[2] = tested on: Aspergillus fumigatus; test: Antifungal activity against multidrug-resistant Aspergillus fumigatus by broth dilution method; format: functional, organism-based; procedure, shortened: as §1
[3] = tested on: Candida albicans; test: Antifungal activity against multidrug-resistant Candida albicans by broth dilution method; format: functional; procedure, shortened: as §1
[4] = tested on: Acinetobacter baumannii; test: Antibacterial activity against multidrug-resistant Acinetobacter baumannii by broth dilution method; format: functional, organism-based
[5] = tested on: Streptococcus pneumoniae; test: Antibacterial activity against multidrug-resistant Streptococcus pneumoniae by broth dilution method; format: functional; procedure, shortened: as §1
[6] = tested on: Escherichia coli; test: Antibacterial activity against multidrug-resistant Escherichia coli by broth dilution method; format: functional, organism-based; procedure, shortened: as §1
[7] = tested on: Enterococcus faecium; test: Antibacterial activity against multidrug-resistant Enterococcus faecium by broth dilution method; format: functional; procedure, shortened: as §1
[8] = tested on: Pseudomonas aeruginosa; test: Antibacterial activity against multidrug-resistant Pseudomonas aeruginosa by broth dilution method; format: functional, organism-based; procedure, shortened: as §1
[9] = tested on: Staphylococcus aureus; test: Antibacterial activity against methicillin-resistant Staphylococcus aureus by broth dilution method; format: functional; procedure, shortened: as §1
[10] = tested on: Pichia kudriavzevii; test: Antifungal activity against multidrug-resistant Candida krusei by broth dilution method; format: functional, organism-based; procedure, shortened: as §1
[11] = tested on: Klebsiella pneumoniae; test: Antibacterial activity against multidrug-resistant Klebsiella pneumoniae by broth dilution method; format: functional, organism-based; procedure, shortened: as §1
[12] = tested on: Aspergillus ficuum; test: Antifungal activity against multidrug-resistant Aspergillus ficuum by broth dilution method; format: functional
[13] = Cytotoxicity against mouse L5178Y cells assessed as cell viability at 10 ug/ml after 24 hrs by MTT assay; format: cell-based; details: read-out: Activity
Procedure, shortened: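 Mouse lymphoma L5178Y cells; viability read by MTT tetrazolium microculture assay. Run as three independent experiments, each in triplicate. Medium with 0.1% (v/v) EtOH served as the negative control in every experiment.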

Row | SMILES | Activity [1] | Activity [2] | Activity [3] | Activity [4] | Activity [5] | Activity [6] | Activity [7] | Activity [8] | Activity [9] | Activity [10] | Activity [11] | Activity [12] | other results
1 | O=C1C[C@@H](O)[C@H]2c3c(ccc(O)c31)-c1ccc(O)c3c1[C@]2(O)C=CC3=O | inactive | inactive | inactive | inactive | inactive | inactive | inactive | inactive | inactive | inactive | inactive | inactive | –
2 | O=C1C[C@@H](O)[C@@H]2c3ccc(O)c4c3[C@@H](c3ccc(O)c1c32)[C@H](O)CC4=O | inactive | inactive | inactive | inactive | inactive | inactive | inactive | inactive | inactive | inactive | inactive | inactive | –
3 | Cc1cc(O)cc2oc(=O)c3c(O)cc(O)cc3c12 | inactive | – | inactive | – | inactive | – | inactive | – | inactive | – | – | inactive | MIC [2]: inactive; MIC [4]: inactive; MIC [6]: inactive; MIC [8]: inactive; MIC [10]: inactive; MIC [11]: inactive
4 | COc1cc(O)c2c(c1)C1C[C@H](O)[C@@H](O)C[C@@]1(C)OC2=O (some centres undefined) | inactive | inactive | inactive | inactive | inactive | inactive | inactive | inactive | inactive | inactive | inactive | inactive | –
5 | O=C1C=Cc2c3c4c(c(O)ccc4c4ccc(O)c1c24)OC(C(=O)O)C3O (centres undefined) [XANALTERIC ACID I] | – | inactive | – | inactive | – | inactive | – | inactive | – | inactive | inactive | – | viability at 24 h, 10 ug/ml [13]: 45%; MIC [9]: 125 µg/mL (≈ 343 µM)
6 | O=C1C[C@H](O)[C@@H]2c3c(ccc(O)c31)-c1ccc(O)c3c1[C@@]2(O)CCC3=O | inactive | inactive | inactive | inactive | inactive | inactive | inactive | inactive | inactive | inactive | inactive | inactive | –
7 | COc1cc(O)c2c(=O)oc3cc(O)cc(C)c3c2c1 | inactive | inactive | inactive | inactive | inactive | inactive | inactive | inactive | inactive | inactive | inactive | inactive | –
8 | COc1c(CC(C)O)c2c3c(CC(C)O)c(OC)c(=O)c4c(O)cc5c(c6c(cc(O)c(c1=O)c62)OCO5)c43 (centres undefined) | inactive | inactive | inactive | inactive | inactive | inactive | inactive | inactive | inactive | inactive | inactive | inactive | –
9 | COc1cc(O)c(C(=O)O)c(-c2c(C)cc(C(=O)O)oc2=O)c1 [ALTERNARIAN ACID] | inactive | inactive | inactive | inactive | inactive | inactive | inactive | inactive | inactive | inactive | inactive | inactive | viability at 24 h, 10 ug/ml [13]: 99.2%
10 | COc1c(CC(C)O)c2c3c(CC(C)O)c(C(=O)O)oc4c(O)cc5c(c6c(cc(O)c(c1=O)c62)OCO5)c43 (centres undefined) | inactive | inactive | inactive | inactive | inactive | inactive | inactive | inactive | inactive | inactive | inactive | inactive | –
11 | COc1cc(O)c(C(=O)O)c(-c2cc(O)c(O)cc2C)c1 [ALTENUSIN] | – | inactive | – | inactive | – | inactive | – | inactive | – | inactive | inactive | – | MIC [1]: 125 µg/mL (≈ 431 µM); MIC [3]: 125 µg/mL (≈ 431 µM); MIC [5]: 31.2 µg/mL (≈ 108 µM); MIC [7]: 62.5 µg/mL (≈ 215 µM); MIC [9]: 31.2 µg/mL (≈ 108 µM); MIC [12]: 62.5 µg/mL
12 | COc1cc(O)c2c(c1)C1=C[C@H](O)[C@@H](O)C[C@]1(C)OC2=O | inactive | inactive | inactive | inactive | inactive | inactive | inactive | inactive | inactive | inactive | inactive | inactive | –
13 | O=C1C=Cc2c3c4c(c(O)ccc4c4ccc(O)c1c24)OC(O)(C(=O)O)C3 (centres undefined) [XANALTERIC ACID II] | – | inactive | – | inactive | – | inactive | – | inactive | – | inactive | inactive | – | viability at 24 h, 10 ug/ml [13]: 87.5%; MIC [9]: 250 µg/mL (≈ 686 µM)
